For 22 compounds, Displacement, IC50 and Ki results are on record in ChEMBL document CHEMBL1140341, “Synthesis and radioligand binding studies of C-5- and C-8-substituted 1-(3,4-dimethoxybenzyl)-2,2-dimethyl-1,2,3,4-tetrahydroisoquinoliniums as SK channel blockers related to N-methyl-laudanosine and N-methyl-noscapine” (J Med Chem, 2005).

Each structure is given as a SMILES string.

Assay [1] concerns the target Small conductance calcium-activated potassium channel (Rattus norvegicus) (UniProt P70604+P70606+P70605). In words: Displacement of [125I]apamin from calcium-activated potassium (SK) channels of rat cortex at 10 uM. The method, boiled down: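 Rat cortical synaptosomes (0.2 mg protein/mL) in 10 mM Tris-HCl pH 7.5 with 5.4 mM KCl and 0.1% BSA. Incubated 1 h at 0 °C with about 10 pM 125I-apamin and 10 μM drug. Filtered on polyethylenimine-coated GF/C filters, washed twice, counted by scintillation. Nonspecific binding defined with 0.1 μM unlabeled apamin; filter binding without synaptosomes subtracted.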
(In general: Displacement assays read how much labelled ligand stays bound in the presence of the test substance.)

The target in assay [2] is Small conductance calcium-activated potassium channel (Rattus norvegicus, UniProt P70604+P70606+P70605). In words: Inhibition of [125I]apamin binding to calcium-activated potassium (SK) channel of rat cortex. The method, boiled down: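 Cortical synaptosomes (0.2 mg protein/mL), Tris-HCl 10 mM pH 7.5 buffer with 5.4 mM KCl and 0.1% BSA. 1 h at 0 °C with ±10 pM 125I-apamin and nine drug concentrations (10-4–10-7 M); run for drugs displacing at least 20% at 10 μM. Polyethylenimine-coated GF/C filtration, scintillation counting. Nonspecific binding with 0.1 μM apamin; curve-fitted.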

Take `COc1ccc(CC2c3c(cccc3C(C)C)CC[N+]2(C)C)cc1OC.[I-]` (stereo not given): the Displacement in assay [1] was found to be 55%. Moreover, in assay [2], the IC50 – broadly, the concentration that gives 50% inhibition – came out at 8.6 µM and the Ki (in general, a measure of affinity in units of concentration, obtained from inhibition or displacement) came to 1.6 µM. Turning to `COc1ccc(CC2c3c(Br)cccc3CCN2C)cc1OC` (stereo not given), the Displacement in assay [1] was 10%. `COc1ccc(CC2c3cccc(Cl)c3CC[N+]2(C)C)cc1OC` (stereo not given): the Displacement in assay [1] worked out at 27%. For the same compound, in assay [2], the IC50 worked out at 39.6 µM and the inhibitory constant (Ki) amounted to 7.6 µM. Consider `COc1ccc(CC2c3c(C)cccc3CCN2C)cc1OC` (stereo not given), for which, in assay [1], the Displacement turned out to be 10%. For the compound `COc1ccc(CC2c3sccc3CCN2C)cc1OC` (stereo not given), the Displacement in assay [1] was 2%. Take `CCc1cccc2c1C(Cc1ccc(OC)c(OC)c1)[N+](C)(C)CC2.[I-]` (stereo not given): the Displacement in assay [1] was 44%. Further, in assay [2], the IC50 was determined as 13.6 µM and the Ki worked out at 2.6 µM. Turning to `CCc1cccc2c1C(Cc1ccc(OC)c(OC)c1)N(C)CC2` (stereo not given), the Displacement in assay [1] came out at 2%. On to `COc1ccc(CC2c3c(Cl)cccc3CC[N+]2(C)C)cc1OC.[I-]` (stereo not given), for which the Displacement in assay [1] stood at 23%. Further, in assay [2], the IC50 amounted to 50 µM and the Ki is 9.3 µM. Consider `COc1ccc(CC2c3c(cccc3C(C)C)CCN2C)cc1OC` (stereo not given), for which, in assay [1], the Displacement came to 10%.

On to `COc1ccc(CC2c3c(Cl)cccc3CCN2C)cc1OC` (stereo not given), for which the Displacement in assay [1] amounted to 5%. `COc1ccc(CC2c3sc(C)cc3CC[N+]2(C)C)cc1OC` (stereo not given): in assay [1], the Displacement amounted to 18%.

For the compound `COc1ccc(CC2c3c(Br)cccc3CC[N+]2(C)C)cc1OC.[I-]` (stereo not given), in assay [1], the Displacement was determined as 26%. For the same compound, in assay [2], the IC50 was found to be 35.2 µM and the inhibitory constant (Ki) is 6.8 µM. As for `COc1ccc(CC2c3c(cccc3OC)CC[N+]2(C)C)cc1OC` (stereo not given), the Displacement in assay [1] is 9%. The same measure, in the same setting: under `COc1ccc(CC2c3cccc(Cl)c3CCN2C)cc1OC` (stereo not given) stands 8%.

In the case of `COc1ccc2c(c1OC)C(=O)OC2C1c2c(cc3c(c2OC)OCO3)CC[N+]1(C)C.[I-]` (stereo not given), the Displacement in assay [1] stood at 27%. Besides, in assay [2], the IC50 worked out at 14.1 µM and the Ki stood at 3.6 µM. As to `COc1ccc(CC2c3sccc3CC[N+]2(C)C)cc1OC` (stereo not given), the Displacement in assay [1] is 15%. Turning to `COc1ccc(C[C@H]2c3cc(OC)c(OC)cc3CC[N+]2(C)C)cc1OC.[I-]` [LAUDANOSINE METHIODIDE], in assay [1], the Displacement is 57%. Besides, in assay [2], the 50% inhibitory concentration (IC50) was 8.7 µM and the Ki stood at 1.6 µM.

As for `COc1ccc(CC2c3cccc(Br)c3CCN2C)cc1OC` (stereo not given), the Displacement in assay [1] turned out to be 1%.

For `COc1ccc(CC2c3cccc(Br)c3CC[N+]2(C)C)cc1OC` (stereo not given), the Displacement in assay [1] was 29%. In addition, in assay [2], the IC50 came out at 25.4 µM and the inhibitory constant (Ki) came to 4.9 µM. As to `COc1ccc(CC2c3c(C)cccc3CC[N+]2(C)C)cc1OC.[I-]` (stereo not given), the Displacement in assay [1] amounted to 24%. In addition, in assay [2], the IC50 worked out at 28.4 µM and the Ki was found to be 5.5 µM. In the case of `COc1ccc(CC2c3c(cccc3OC)CCN2C)cc1OC` (stereo not given), the Displacement in assay [1] was found to be 1%. `COc1ccc(CC2c3sc(C)cc3CCN2C)cc1OC` (stereo not given): in assay [1], the Displacement amounted to 1%.
